High-throughput results (PubChem)
A selection: hits, their analogues and other compounds. The true share with any hit is near 1.8%.
iPSC survival up – increases survival of single human iPS cells; hiPSC single-cell survival, ATPlite luminescence; 100% = ROCK inhibitor wells, 0% = DMSO; survival enhancement, % at 20 µM; actives 0.044% (n = 360,000); AID 602274; in the data active means survival enhancement above about 18%;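 further: cells exposed to compounds for 16 hours before the ATP read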
MT1-MMP act inh – blocks activation of human MT1-MMP; P50281; AID 651647; GFP/RFP ratio change, % at 20 µM; actives 0.061% (n = 360,000); HT1080 RFP-PRO-GFP cells, GFP/RFP ratio fluorescence, overnight; percent of plate control window, DMSO zero;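 active means GFP/RFP ratio change of at least 30% with cell ATP level not reduced by more than half and red fluorescence within 50% of control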
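Material – HT1080 RFP-PRO-GFP cells · Control set – DMSO wells and RFP-L50D-GFP cells · Incubation – overnight cell settling, then overnight compound exposure, 37 °C, 5% CO2 · Compound dosing – single-point 20 µM compound, 1% DMSO · Read-out – GFP/RFP fluorescence ratio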
eLon inh – inhibits E. coli Lon protease; purified E. coli Lon protease, fluorescence polarization; inhibition, % at 7.94 µM; actives 0.42% (n = 360,000); in the data active means inhibition above about 13%, passing the limit was not always enough
Target sequence (P0A9M0 whole entry, looked up): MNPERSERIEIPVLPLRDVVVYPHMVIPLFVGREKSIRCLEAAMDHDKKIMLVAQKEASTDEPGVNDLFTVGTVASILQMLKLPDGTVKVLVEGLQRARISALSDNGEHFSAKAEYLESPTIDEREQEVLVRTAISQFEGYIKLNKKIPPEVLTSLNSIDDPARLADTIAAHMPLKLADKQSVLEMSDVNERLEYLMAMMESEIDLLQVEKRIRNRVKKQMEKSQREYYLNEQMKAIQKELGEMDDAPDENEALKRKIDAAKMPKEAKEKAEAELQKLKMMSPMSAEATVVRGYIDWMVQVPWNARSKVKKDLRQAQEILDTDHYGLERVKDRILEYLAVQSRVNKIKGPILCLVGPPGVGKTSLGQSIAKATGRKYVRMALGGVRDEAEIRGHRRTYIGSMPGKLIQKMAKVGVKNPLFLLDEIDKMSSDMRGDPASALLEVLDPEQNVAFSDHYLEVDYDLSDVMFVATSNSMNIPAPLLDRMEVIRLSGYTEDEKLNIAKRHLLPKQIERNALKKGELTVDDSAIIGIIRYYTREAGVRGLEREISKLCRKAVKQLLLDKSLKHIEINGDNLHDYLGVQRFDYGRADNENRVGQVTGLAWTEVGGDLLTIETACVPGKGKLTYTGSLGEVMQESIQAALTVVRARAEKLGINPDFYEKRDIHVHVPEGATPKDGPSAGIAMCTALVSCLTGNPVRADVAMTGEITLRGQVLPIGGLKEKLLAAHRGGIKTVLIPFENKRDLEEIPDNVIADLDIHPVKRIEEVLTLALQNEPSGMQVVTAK
SKN-1 inh – C. elegans SKN-1 inhibition | C. elegans VP596 Pgst-4::GFP/RFP ratio, acrylamide-induced, 24 h | inhibition, % at 21.8 µM | actives 0.49% (n = 360,000) | AID 624304;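 active means interference check ratio from 0.5 to 1.5 plus GFP to RFP signal ratio inhibition reaching or exceeding a fixed threshold, cut at about 30% in these data, passing the limit was not always enough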
PREPL inhibitor – human PREPL enzyme inhibition | recombinant PREPL, fluorescence polarization activity-based probe | Q4J6C6 | AID 2751 | actives 0.68% (n = 320,000) | inhibition, % at 5.96 µM; in the data active means inhibition above about 43%
TbMetRS inhib – Trypanosoma brucei MetRS inhibition | purified T. brucei MetRS, ATP depletion, Kinase-Glo luminescence | inhibition, % at 11.9 µM | actives 0.4% (n = 360,000) | AID 624268;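 active means inhibition above a per-plate cutoff of the control wells' mean inhibition plus 3 SD, cut at about 5.5% in these data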
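Dosing: 11.9 µM single point; system: parasite MetRS enzyme; technique: luminescence of leftover ATP; times: 15 min enzyme-compound preincubation, 2 h reaction, 10 min detection, 25 °C; replicates: each compound tested once; read-out basis: percent inhibition relative to median high and low control wells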
Each line names hits and unclear results; the compound was inactive in the other large screens.

COC(=O)c1cc(-c2ccc(Cl)cc2)n[nH]1	none
COc1ccc(CN2C(=O)CS/C2=N/N=C/c2ccccc2)cc1	SKN-1 inh 52.6
O=C(NCCNc1ccc([N+](=O)[O-])cc1)c1ccccc1Cl	none (no result: PREPL inhibitor)
CC1CN(C(=O)c2cccs2)CCN1C(=O)c1cccs1 (centres undefined)	SKN-1 inh 43.2
COc1ccc(CN=C2NN=C(c3ccc(Cl)cc3)CS2)cc1	none
Cc1cc2ccccc2n1CCNC(=O)c1ccc(S(=O)(=O)N2CCOCC2)cc1	SKN-1 inh 47.3
COc1ccc(CC(=O)N2N=C(c3ccncc3)CC2(O)C(F)(F)F)cc1 (centres undefined)	iPSC survival up 28.6
Cc1ccc(C2CC(C(F)(F)F)n3nc(C(=O)NCc4c(C)nn(C)c4C)c(Cl)c3N2)cc1 (centres undefined)	SKN-1 inh 46
CCOc1ccc(CN(C)C(=O)CNC(=O)C2CCCCC2)cc1	none
COc1ccc(NC(=O)C(CC(=O)O)Cc2ccccc2)cc1 (centres undefined)	none
O=C(OCC(=O)N1N=C(c2ccc(Cl)cc2)CC1c1ccco1)c1ccco1 (centres undefined)	none
CN(C)CCNc1ncnc2c1sc1nc(N3CCCC3)c3c(c12)CC(C)(C)OC3	SKN-1 inh 50
CCOC(=O)[C@H]1[C@H]2COc3ccc(Br)cc3[C@@H]2N2C(=O)CN(Cc3ccc(OC)cc3)C(=O)[C@@]12C	none
O=C(/C=C/Nc1ccc(F)cc1F)c1cccs1	SKN-1 inh 60
CC1(C)CC(=O)C=C(Nc2ccc(Br)cn2)C1	none
CCOCCCNc1nc2ccccc2[nH]1	TbMetRS inhib 8.2
O=C(Nc1ccc(N2CCOCC2)cc1)c1cccc(S(=O)(=O)N2CCCCCC2)c1	none
CC(Nc1ccc(Br)cc1)C(=O)Nc1cccc(S(=O)(=O)N2CCOCC2)c1 (centres undefined)	none (no result: PREPL inhibitor)
O=C(CSc1nnc(CN2CCOCC2)n1-c1ccc(Cl)cc1)N1CCc2ccccc21	SKN-1 inh 42.4
CCCC1=NN2C(=N)/C(=C\c3ccc(SCc4ccco4)o3)C(=O)N=C2S1	SKN-1 inh 43.8
CN(C)c1ccc(-c2ccnc3c2CC(C)(C(=O)NCC2CC2)O3)cc1 (centres undefined)	none (no result: PREPL inhibitor)
Nc1ccc2c(Cl)cc(Cl)cc2c1	SKN-1 inh 63.0 (no result: PREPL inhibitor)
Brc1ccc(OCc2nc(-c3ccccn3)n[nH]2)cc1	SKN-1 inh 28.2
O=C(CSc1nnnn1C1CCCCC1)Nc1cccc(NC(=O)c2ccco2)c1	SKN-1 inh 37
CC(=O)NCCn1c(C)cc2ccccc21	SKN-1 inh 49.0
COc1ccc(S(=O)(=O)Nc2ccc(S(=O)(=O)Nc3ccc(F)cc3)cc2)cc1C	SKN-1 inh 36
O=C(Nc1cccnc1Cl)c1ccc(Cl)cc1	none
N#Cc1ccc(CCc2ccccc2)[nH]c1=O	none (no result: PREPL inhibitor)
CCn1c(CSc2n[nH]c(N)n2)nc2cc(C(=O)O)ccc21	SKN-1 inh 37.1
Clc1ccccc1CN1CCN(/N=C/C=C\c2ccco2)CC1	none
N/C(=N\OC(=O)Cc1cccs1)c1ccc(Cl)cc1	SKN-1 inh 57.2
CCCCCc1c(C)nc(Nc2ccccc2)[nH]c1=O	TbMetRS inhib 7.8
CCCC(=O)NC1=C(Cl)C(=O)c2ccccc2C1=O	none (no result: PREPL inhibitor)
Cc1ccsc1C=Nc1ccc(O)cc1	SKN-1 inh 28.0
OCc1cccc(-c2cnc3c(Nc4cccc(OC(F)(F)C(F)F)c4)nccn23)c1	none (no result: PREPL inhibitor)
CSC1SCC2C(=O)N(C)C(C(C)C)C(=O)OCC(NC(=O)c3cnc4ccccc4n3)C(=O)NC(C)C(=O)N(C)C1C(=O)N(C)C(C(C)C)C(=O)OCC(NC(=O)c1cnc3ccccc3n1)C(=O)NC(C)C(=O)N2C (centres undefined)	SKN-1 inh 42 (no result: PREPL inhibitor)
C=CCNc1nc(-c2ccc(Cl)cc2)cs1	SKN-1 inh 43
O=C(OCC(=O)N1N=C(c2ccc(Cl)cc2)CC1c1ccco1)c1ccccc1O (centres undefined)	SKN-1 inh 38.5
CNC(=O)C1Cc2c(-c3ccc(Cl)cc3)ccnc2O1 (centres undefined)	none (no result: PREPL inhibitor)
O=C(c1cc(COc2ccc(F)cc2Cl)on1)N1CCCCCCC1	none
COC(=O)c1c(-c2ccccc2)noc1-c1ccccc1	SKN-1 inh 45
O=C(NCc1ccccn1)c1ccccc1OCc1ccc(Cl)cc1Cl	none
O=C(O)c1ccc2ccc3ccccc3c2c1	SKN-1 inh 41.2
Brc1cccc(-c2nc3ccc(Br)cn3c2Cc2ccsc2)c1	SKN-1 inh 46.6 (no result: PREPL inhibitor)
CCC(=O)NCCn1c(C)cc2ccccc21	SKN-1 inh 39.0
c1ccc(CNc2ncnc3ccccc23)cc1	none
Cc1cc(NC(=O)Cn2c(=O)oc3ccccc32)no1	none
CC(/C=N/N1CCN(Cc2ccccc2)CC1)=C\c1ccccc1	SKN-1 inh 62.2
Cc1cc(-c2nc3cc(F)ccc3s2)ccc1N	SKN-1 inh 83.2 (no result: PREPL inhibitor)
Cc1cc2ccccn2c1C(=O)Nc1cccc(Cl)c1	SKN-1 inh 62.3
N/C(=N\OC(=O)c1cccs1)c1ccc(Cl)cc1	SKN-1 inh 52.2
COc1cc(CC(CC(=O)O)CC(C)OCc2ccccc2)cc(OC)c1 (centres undefined)	iPSC survival up 20
O=C(COc1ccc(Cl)cc1Cl)N1CCN(c2ccccn2)CC1	none
N#Cc1cc(N)c(Nc2ccccc2)cc1C#N	TbMetRS inhib 8.2
O=C(O)c1ccccc1C(=O)Nc1cc(-c2ccccc2)[nH]n1	none
CC(=O)c1c(C)n([O-])c2cc(C)ccc2[n+]1=O	none
O=C1/C(=C/c2ccncc2)CCC/C1=C\c1ccncc1	iPSC survival up 90 (no result: PREPL inhibitor)
N#Cc1ccc(-c2nc3c4ccccc4ccn3c2Cc2ccccc2C(F)(F)F)cc1	SKN-1 inh 42 (no result: PREPL inhibitor)
Cc1[nH]c(=S)c(C#N)c2c1CCCC2	none
